Rows were chosen to be rich in hits. Some 1.5% of all compounds tested hit in one or more screens of this group.
APJ antagonist – antagonists of human APJ apelin receptor | inhibition, % at 20 µM | CHO-K1 APJ beta-arrestin complementation, luminescence | P35414 | hit rate 0.32% among 330,000;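 active means inhibition above about 40% at 20 µM, limit read from the data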;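 further: cells challenged with 10 nM apelin-13 agonist together with compound; plate controls were apelin-13 plus DMSO wells for no effect and DMSO wells lacking apelin-13 for full effect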
CXCR6 inh – inhibitors of human CXCR6 receptor; CHO-K1 PathHunter CXCR6 beta-arrestin, luminescence; inhibition, % at 20 µM; hit rate 0.36% among 360,000; in the data active means inhibition above about 34%, passing the limit was not always enough;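 further: antagonist mode with CXCL16 agonist at 10 nM final; 0% = 10 nM CXCL16 with DMSO and 100% = unstimulated wells without agonist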
Target sequence (O00574 whole entry, looked up): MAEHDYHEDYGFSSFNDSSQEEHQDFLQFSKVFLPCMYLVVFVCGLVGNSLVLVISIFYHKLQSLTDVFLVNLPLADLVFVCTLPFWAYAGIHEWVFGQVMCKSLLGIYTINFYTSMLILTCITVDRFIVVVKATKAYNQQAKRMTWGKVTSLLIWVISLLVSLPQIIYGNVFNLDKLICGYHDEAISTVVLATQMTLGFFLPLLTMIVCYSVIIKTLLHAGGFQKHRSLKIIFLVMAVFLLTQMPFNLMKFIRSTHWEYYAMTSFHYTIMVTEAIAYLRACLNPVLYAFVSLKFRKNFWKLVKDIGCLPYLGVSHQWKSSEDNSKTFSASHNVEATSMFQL
EBI2 block – EBI2 (human) antagonism; EBI2 beta-arrestin recruitment, luminescence, 7a,25-OHC stimulated; inhibition, % at 5 µM; hit rate 0.81% among 360,000; AID 651636; in the data active means inhibition above about 38%;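 further: enzyme fragment complementation signal reports receptor beta-arrestin coupling in cells; 0% = agonist plus DMSO wells and 100% = wells without agonist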
Target sequence (P32249 whole entry, looked up, the tested form may be a part): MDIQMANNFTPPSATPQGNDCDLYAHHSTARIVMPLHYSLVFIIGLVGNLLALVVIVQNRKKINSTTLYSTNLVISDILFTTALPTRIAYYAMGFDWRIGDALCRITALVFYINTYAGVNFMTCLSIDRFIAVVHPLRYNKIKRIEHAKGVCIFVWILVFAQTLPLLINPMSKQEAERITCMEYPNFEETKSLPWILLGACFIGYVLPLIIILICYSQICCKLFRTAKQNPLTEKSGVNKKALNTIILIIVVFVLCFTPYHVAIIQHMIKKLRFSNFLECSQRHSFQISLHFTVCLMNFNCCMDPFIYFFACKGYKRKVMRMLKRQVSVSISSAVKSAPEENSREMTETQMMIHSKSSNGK
APJ agonist – activates the human apelin receptor APJ; P35414; CHO-K1 APJ PathHunter beta-arrestin, luminescence; 0% DMSO wells, 100% apelin; activation, % at 20 µM; hit rate 0.11% among 330,000; AID 2520;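 active means activation more than six SD over the plate average, tested at 20 µM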;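 further: 0% = DMSO alone and 100% = apelin-13 at 10 nM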
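Material: CHO-K1 APJ beta-arrestin complementation cell line; Input: cell density 1000 per well; Incubation: compound stimulation 90 min at 25 °C, detection 60 min; Signal: luminescence from split beta-galactosidase complementation, Galacton Star/Emerald II substrate; Controls: DMSO-only wells as negative, 10 nM Apelin-13 as positive control.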
CCR6 antagonist – antagonists of human CCR6 receptor. CHO-K1 CCR6 PathHunter beta-arrestin, luminescence, CCL20-stimulated. P51684. inhibition, % at 20 µM. hit rate 0.49% among 340,000;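 active means compounds whose inhibition of the agonist-driven luminescence signal at 20 µM reaches about 50%, limit read from the data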;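 further: cells stimulated with CCL20 at 14 nM final; plate controls were DMSO with CCL20 for no effect and DMSO without agonist for full effect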
EBI2 conf – EBI2 (human) antagonism, single concentration confirmation; shares compounds with EBI2 block; AID 651997; hit rate 29% among 2,400; EBI2 beta-arrestin luminescence, 7a,25-OHC antagonism; inhibition, % at 5 µM;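 active means inhibition of at least 50%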
EBI2 agonist – EBI2 agonism counter-screen; shares compounds with EBI2 block; EBI2-expressing cells, agonist mode, luminescence, 60 min; 0% vehicle, 100% 7α,25-dihydroxycholesterol control; activation, % at 5 µM; 2,400 tested, under 10 active; AID 652000;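 active means activation of at least 50%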
bGal cs – inhibits E. coli beta-galactosidase, counter-screen for EBI2 antagonists; shares compounds with EBI2 block; purified beta-galactosidase, luminescent Galacton Star, 15 min; inhibition, % at 5 µM; hit rate 1% among 2,400;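 active means replicate-average signal at least 3 plate SD below neutral wells, shown as high inhibition, flagging enzyme-inhibiting false positives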;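 further: 0% = DMSO wells with enzyme and 100% = wells lacking enzyme; higher means stronger loss of beta-gal luminescence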
The depositor's hits bear a star; . = not tested or not shown.

SMILES | APJ antagonist | CXCR6 inh | EBI2 block | APJ agonist | CCR6 antagonist | EBI2 conf | EBI2 agonist | bGal cs
COc1ccc(Nc2nc(OC)nc(OC)n2)cc1 | 8 | -8 | -5 | 1 | 19 | . | . | .
O=C(NCc1ccc2c(c1)OCO2)c1ccc(C2SCC(=O)N2Cc2ccco2)cc1 (stereo not drawn) | 0 | 5 | 27 | -6 | 11 | . | . | .
COC(=O)c1c(NC(=O)CN2CCN(Cc3ccc4c(c3)OCO4)CC2)sc(C)c1C | 1 | -4 | 10 | -5 | 5 | . | . | .
COc1ccc(-n2c(COc3ccccc3)nnc2SCC(N)=O)cc1 | -3 | -5 | 49* | -1 | -7 | 3 | -1 | -11
O=C1Nc2ccc(F)cc2C12Nc1ccccc1-c1nnc(SCc3ccccc3)nc1O2 (stereo not drawn) | 32 | 5 | 19 | -12 | 30 | . | . | .
O=C(COC(=O)c1ccc(Cl)c(S(=O)(=O)NCc2ccccc2)c1)NCC1CCCO1 (stereo not drawn) | 1 | -8 | -1 | -2 | 8 | . | . | .
CCC1=NN(C(=O)c2ccccc2O)C(O)(c2ccccc2)C1 (stereo not drawn) | 19 | 20 | 9 | -5 | 43 | . | . | .
O=C(c1ccc(Cl)cc1)C1CCN(C(=O)c2ccc(F)cc2)CC1 | 4 | -7 | 49* | -1 | 11 | 14 | 1 | 7
O=C(Nc1cnn(Cc2ccc(F)cc2)c1)C(c1ccccc1)c1ccccc1 | 6 | 8 | 73* | -1 | 9 | 38 | 2 | -1
O=C(COc1ccc(Cl)cc1)N1CCN(Cc2ccc3c(c2)OCO3)CC1 | 4 | -4 | 87* | -2 | -1 | 61* | -1 | -14
CNC(=O)C1CC(=O)N(CCc2ccc(OC)c(OC)c2)C(=Nc2ccc(F)cc2)S1 (stereo not drawn) | -31 | 7 | -3 | -2 | 1 | . | . | .
CCCCn1nnnc1C(c1ccccc1)N1CCN(C/C=C/c2ccccc2)CC1 (stereo not drawn) | . | -3 | 46* | . | . | 22 | -1 | -11
CC(C)(C)CNC(=O)c1cccc2c1C(=O)c1ccc(N3CCCC3)cc1S2(=O)=O | 1 | -5 | 54* | -1 | -2 | 61* | 1 | -7
Clc1ccc(-c2cnc(Oc3ccccc3)nc2)cc1 | 19 | -6 | 73* | -5 | 14 | 46 | 3 | 4
CCc1nc2c(OCc3ccc(F)c(F)c3)cccn2c1N(C)C(=O)C1CC1 | . | -4 | 0 | . | . | . | . | .
CCC(C)Sc1ccc(-c2nc3ccc(C)cn3c2NCc2ccccc2)cc1 (stereo not drawn) | 19 | 6 | 47* | 2 | 12 | 24 | 1 | 6
COc1cc(C2OC(=O)C3C(c4ccc(OC(C)=O)c(OC)c4)OC(=O)C23)ccc1OC(C)=O (stereo not drawn) | -6 | 6 | 62* | -3 | 5 | -3 | -1 | -10
COc1cc(/C=c2\sc3n(c2=O)C(c2ccccc2)C(c2ccccc2)=NN=3)ccc1O (stereo not drawn) | 21 | 35 | 49* | -5 | 41 | 43 | -1 | 10
Cc1cccc(N(CC(=O)N/N=C/c2cc([N+](=O)[O-])ccc2Cl)S(C)(=O)=O)c1C | -6 | -3 | -3 | 7 | -15 | . | . | .
CCCCn1nnnc1C1(C)CCC(=O)N1CCOC (stereo not drawn) | . | 2 | -3 | . | . | . | . | .
O=C(NCc1ccc(F)cc1)C1CCN(S(=O)(=O)c2cccnc2)CC1 | 4 | -7 | 11 | 1 | 13 | . | . | .
O=C(CN1CCCCC1)NC(=O)NCc1ccccc1 | 3 | -6 | -11 | -3 | 1 | . | . | .
Cc1ccc(Cn2c(=O)n(Cc3ccco3)c(=O)c3ccccc32)cc1 | -22 | 9 | 69* | -4 | 29 | 26 | 1 | 9
O=C(CCCOc1ccccc1)N1CCN(S(=O)(=O)c2ccccc2)CC1 | -2 | 2 | 46* | -5 | -2 | 40 | 1 | 1
O=c1[nH]c(CN2CCN(S(=O)(=O)/C=C/c3ccccc3)CC2)nc2ccccc12 | 10 | -6 | 46* | -2 | 12 | 22 | -2 | -10
SMILES | APJ antagonist | CXCR6 inh | EBI2 block | APJ agonist | CCR6 antagonist | EBI2 conf | EBI2 agonist | bGal cs
Cc1ccc(Sc2cc(NCCCO)c([N+](=O)[O-])c3nonc23)cc1 | 7 | 13 | 53* | -3 | 22 | 8 | -1 | -14
O=C(Nc1ccnc(-c2cccnc2)n1)c1ccc(Cl)c(Cl)c1 | 18 | 3 | 46* | -3 | 5 | 7 | 1 | 3
CCCCC[C@@H](C)N1C[C@@H](COCc2ccccc2)Oc2cc(N3CC[C@@H](O)C3)ccc2S1(=O)=O | . | 11 | 45* | . | . | 21 | -2 | -11
CC(C)c1ncc(CO)n1Cc1c(Cl)cccc1Cl | . | -3 | -1 | . | . | . | . | .
COc1ccc(S(=O)(=O)N2CCN(C(=O)COc3ccc(C)c(C)c3)CC2)cc1OC | -7 | 6 | 77* | 3 | 3 | 32 | -2 | -12
OC[C@@H]1CN(Cc2ccc(Cl)cc2)C[C@H](n2cnc3c(NC4CC4)ncnc32)O1 | . | -6 | 83* | . | . | 82* | -1 | -16
O=C(Cc1ccc(F)cc1)NCCc1ccc(F)cc1 | 12 | -3 | 7 | -5 | 14 | . | . | .
O=C(/C=C/c1ccc(Cl)c(C(F)(F)F)c1)N1CCN(c2ccccn2)CC1 | 9 | -3 | 48* | -3 | 16 | 37 | 1 | 3
CC1CC(C)CN(S(=O)(=O)N2CCCC(C(=O)NCCc3ccc(Cl)cc3)C2)C1 (stereo not drawn) | -11 | -2 | 57* | -2 | 22 | 52* | -1 | -18
O=C(Nc1cccc(C(F)(F)F)c1)c1cncs1 | -15 | -1 | -1 | -2 | 11 | . | . | .
CSc1ccc(/C=C/C(=O)N2CCCN(C)CC2)cc1 | -2 | -6 | 87* | -5 | -6 | 57* | -1 | -14
O=C(NCCc1c[nH]c2ccccc12)C(=O)NCC(c1ccco1)N1CCN(c2ccc(F)cc2)CC1 (stereo not drawn) | -17 | 5 | 41* | -3 | 20 | 25 | 0 | -6
Cn1cccc1Cc1nnc(SCC(=O)NCCc2ccccc2)n1C | 2 | -5 | -6 | -2 | -5 | . | . | .
COc1cc(C2Nc3ccc4ncccc4c3C3=C2C(=O)CCC3)cc(OC)c1OC (stereo not drawn) | -4 | -14 | 7 | -2 | 7 | . | . | .
O=C(Nc1cccc(-c2csc(Nc3cccc(C(F)(F)F)c3)n2)c1)c1cc([N+](=O)[O-])cc(C(F)(F)F)c1 | -134 | -12 | 47* | 9 | 0 | 22 | -1 | -14
CC1(c2nnnn2-c2ccc3c(c2)OCCO3)CCC(=O)N1Cc1cccnc1 (stereo not drawn) | . | -8 | -4 | . | . | . | . | .
CCSc1nc2ccccc2c(=O)n1CCc1ccc(OC)c(OC)c1 | -11 | -12 | 13 | -3 | 3 | . | . | .

Screens (PubChem BioAssay)
